Results on five compounds are retold here after ChEMBL document CHEMBL1125910, “Design of a well-absorbed renin inhibitor” (J Med Chem, 1991).

Test [1] concerns the target T1, Cathepsin D (Bos taurus) (UniProt P80209).
T1 sequence (whole entry): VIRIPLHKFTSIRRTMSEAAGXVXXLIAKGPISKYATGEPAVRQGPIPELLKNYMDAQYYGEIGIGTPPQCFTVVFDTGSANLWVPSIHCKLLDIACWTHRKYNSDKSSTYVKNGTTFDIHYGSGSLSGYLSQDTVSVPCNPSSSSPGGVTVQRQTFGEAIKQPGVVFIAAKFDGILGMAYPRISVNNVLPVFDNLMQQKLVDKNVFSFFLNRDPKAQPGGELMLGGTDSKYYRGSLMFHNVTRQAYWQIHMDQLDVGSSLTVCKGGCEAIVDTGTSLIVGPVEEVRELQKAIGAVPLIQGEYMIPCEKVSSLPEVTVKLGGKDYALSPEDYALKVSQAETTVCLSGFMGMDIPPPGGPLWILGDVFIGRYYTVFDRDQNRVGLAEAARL
Kind of test: Inhibitory activity against cathepsin D in bovine at 1*10e-7 M concentration. The essentials:
(§1)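 Bovine or human cathepsin D, assayed at pH 3.0; percent inhibition recorded with inhibitor at 1 × 10^-5 M, and also at 1 × 10^-7 M.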

Test [2] deals with T1, Cathepsin D (Bos taurus). As to the kind of experiment: Inhibitory activity against cathepsin D in bovine at 1*10e-5 M concentration. Put shortly:
as §1

Test [3] has as its target Pepsin A (Homo sapiens) (UniProt P0DJD9). As to the kind of experiment: Inhibitory activity against human pepsin at 1*10e-5 M. Format: functional. The essentials:
(§2)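 Human or porcine pepsin, assayed at pH 2.0; percent inhibition recorded with inhibitor at 1 × 10^-5 M.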

Test [4] concerns Rattus norvegicus. Kind of test: Upon intraduodenal administration in rats at a dose of 10 mg/kg, portal plasma levels calculated after 10 min. It is filed as functional, organism-based. Also on record: dose 10 mg/kg. Put shortly:
(§3)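 Anesthetized rats given 10 mg/kg intraduodenally. Blood sampled at 10 and 30 min from the portal vein and from the systemic circulation. Drug level in plasma measured by renin inhibition assay, reported in ng/mL as mean ± SE, n = 3 (some groups 5 or 6).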

For test [5], the system named is Rattus norvegicus. Kind of test: Upon intraduodenal administration in rats at a dose of 10 mg/kg, portal plasma levels calculated after 30 min. Format: functional, organism-based. Details: dose 10 mg/kg. Put shortly: as §3
Test [6] concerns the target Cathepsin D (Homo sapiens) (UniProt P07339). Kind of test: Inhibitory activity against cathepsin D in human at 1*10e-7 M concentration. The essentials:
as §1

For test [7], the target named is Pepsin A (Sus scrofa) (UniProt P00791). As to the kind of experiment: Inhibitory activity against pepsin in porcine at 1*10e-5 M concentration. Format: functional. Put shortly:
as §2

In test [8] the target is T2, Renin (Homo sapiens, UniProt P00797).
T2 sequence (P00797 whole entry): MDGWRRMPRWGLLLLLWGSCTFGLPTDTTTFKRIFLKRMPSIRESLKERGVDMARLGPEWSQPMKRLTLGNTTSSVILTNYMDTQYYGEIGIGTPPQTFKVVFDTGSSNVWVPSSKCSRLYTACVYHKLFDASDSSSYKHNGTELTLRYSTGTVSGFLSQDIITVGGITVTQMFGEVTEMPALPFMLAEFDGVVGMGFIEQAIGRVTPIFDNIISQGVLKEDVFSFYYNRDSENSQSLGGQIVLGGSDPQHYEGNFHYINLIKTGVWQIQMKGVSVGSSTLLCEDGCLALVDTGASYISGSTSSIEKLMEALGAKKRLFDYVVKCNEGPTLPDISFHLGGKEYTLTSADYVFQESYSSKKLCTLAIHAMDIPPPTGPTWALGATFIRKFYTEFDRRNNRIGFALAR
As to the kind of experiment: Compound was evaluated for the inhibitory concentration against human plasma renin at pH 7.4. It is filed as cell-free. Put shortly: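 Renin inhibition assayed in human plasma, with plasma renin as the enzyme source, at pH 7.4. IC50 reported in nM.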

The test system of test [9] is Rattus norvegicus. As to the kind of experiment: Upon intraduodenal administration in rats at a dose of 10 mg/kg, systemic plasma levels calculated after 10 min. It is filed as functional, organism-based. Details: dose 10 mg/kg. Put shortly:
as §3

Test [10] deals with Cathepsin D (Homo sapiens) (UniProt P07339). Kind of test: Inhibitory activity against cathepsin D in human at 1*10e-5 M concentration. Put shortly:
as §1

Test [11] concerns the target T2, Renin. As to the kind of experiment: Compound was evaluated for the inhibitory concentration against purified human renal renin at pH 6.5.
Test [12] has as its system Rattus norvegicus. As to the kind of experiment: Upon intraduodenal administration in rats at a dose of 10 mg/kg, systemic plasma levels calculated after 30 min. Format: functional, organism-based. Details: dose 10 mg/kg. The essentials:
as §3

Each structure is given as a SMILES string.

Chain of Pepsin A (Sus scrofa) (P00791 60-385 limits assumed): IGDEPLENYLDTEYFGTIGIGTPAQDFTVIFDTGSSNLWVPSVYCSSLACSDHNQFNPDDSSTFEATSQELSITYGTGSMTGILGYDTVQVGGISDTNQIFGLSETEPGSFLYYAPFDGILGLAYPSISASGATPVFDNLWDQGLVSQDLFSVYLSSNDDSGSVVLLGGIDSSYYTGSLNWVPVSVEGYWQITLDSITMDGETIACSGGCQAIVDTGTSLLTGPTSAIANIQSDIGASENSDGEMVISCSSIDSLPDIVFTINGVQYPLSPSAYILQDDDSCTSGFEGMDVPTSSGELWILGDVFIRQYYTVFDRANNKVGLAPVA
Chain of Cathepsin D (Homo sapiens) (P07339 65-162 limits assumed): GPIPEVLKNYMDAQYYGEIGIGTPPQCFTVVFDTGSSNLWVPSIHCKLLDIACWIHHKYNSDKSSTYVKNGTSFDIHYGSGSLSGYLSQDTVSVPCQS
Chain of Cathepsin D (Homo sapiens) (P07339 169-412 limits assumed): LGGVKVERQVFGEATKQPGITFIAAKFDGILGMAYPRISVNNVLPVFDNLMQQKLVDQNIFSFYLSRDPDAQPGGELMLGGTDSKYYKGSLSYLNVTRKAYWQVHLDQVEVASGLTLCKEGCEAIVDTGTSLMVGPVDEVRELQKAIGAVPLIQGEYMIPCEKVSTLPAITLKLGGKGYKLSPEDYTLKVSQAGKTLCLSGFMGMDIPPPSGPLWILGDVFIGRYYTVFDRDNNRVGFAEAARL
Chain of Pepsin A (Homo sapiens) (P0DJD9 63-388 limits assumed): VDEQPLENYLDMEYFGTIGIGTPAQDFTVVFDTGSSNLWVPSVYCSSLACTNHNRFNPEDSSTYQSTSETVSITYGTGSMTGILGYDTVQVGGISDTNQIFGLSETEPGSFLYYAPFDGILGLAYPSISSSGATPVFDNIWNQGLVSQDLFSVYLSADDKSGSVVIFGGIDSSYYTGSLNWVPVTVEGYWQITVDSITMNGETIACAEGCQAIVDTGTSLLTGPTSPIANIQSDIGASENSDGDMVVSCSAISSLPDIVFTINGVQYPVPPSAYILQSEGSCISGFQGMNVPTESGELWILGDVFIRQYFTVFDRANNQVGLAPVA

One may read the inhibition as the change of the read-out against control, counted positive when it falls. Lower therefore signals little suppression. Broadly, the IC50 is the concentration needed to halve the response being measured. A low value points to higher potency. Regarding `CCN1C[C@@H]([C@H](O)[C@H](CC2CCCCC2)NC(=O)[C@H](Cc2cscn2)NC(=O)[C@@H](CC(=O)N2CCOCC2)Cc2ccccc2)OC1=O`, the inhibition in [1] was 28%; in test [2] it was 93%; in test [3], 26%; in [6], 40%; in test [7] it was 57%; in test [10], 100%. Also, the Plasma level in [4] was 1900 ng/mL; in test [5], 1100 ng/mL; in [9], 320 ng/mL; in test [12], 300 ng/mL. For the same compound, the values for the IC50 in test [8] and in test [11] were 8.1 nM and 0.6 nM, respectively.
As to `CCN1C[C@@H]([C@H](O)[C@H](CC2CCCCC2)NC(=O)[C@H](Cc2cn(C)cn2)NC(=O)[C@@H](CC(=O)N2CCOCC2)Cc2ccccc2)OC1=O`, the half-inhibitory concentration (IC50) in test [8] came out at 58 nM; in test [11], 7.4 nM.
For `CCN1C[C@@H]([C@H](O)[C@H](CC2CCCCC2)NC(=O)[C@H](Cc2cc[nH]n2)NC(=O)[C@@H](CC(=O)N2CCOCC2)Cc2ccccc2)OC1=O`, the Plasma level in test [4] was 28 ng/mL; in test [5], 58 ng/mL; in test [9] it was 6.7 ng/mL; in [12] it was 7 ng/mL. The IC50 in test [8] worked out at 21 nM; in test [11], 1.1 nM.
`CCN1C[C@@H]([C@H](O)[C@H](CC2CCCCC2)NC(=O)[C@H](Cc2cccs2)NC(=O)[C@@H](CC(=O)N2CCOCC2)Cc2ccccc2)OC1=O`: the concentration for half-maximal inhibition (IC50) in test [8] was determined as 43 nM; in [11], 1.5 nM.
`CCN1C[C@@H]([C@H](O)[C@H](CC2CCCCC2)NC(=O)[C@H](Cc2c[nH]cn2)NC(=O)[C@@H](CC(=O)N2CCOCC2)Cc2ccccc2)OC1=O`: the inhibition in test [2] and in [7] was 2% each time. Further, the Plasma level in [4] is 280 ng/mL; in test [5] it was 390 ng/mL; in [9], 55 ng/mL; in test [12] it was 34 ng/mL.
